{"data": "Measurements collected from several papers", "PARP3": "Protein mono-ADP-ribosyltransferase PARP3 (PARP3, Homo sapiens, UniProt Q9Y6F1)", "Mapk1": "Mitogen-activated protein kinase 1 (Mapk1, Mus musculus, UniProt P63085)", "ADRA1B": "Alpha-1B adrenergic receptor (ADRA1B, Homo sapiens, UniProt P35368)"}
{"SMILES": "O=C1CCNC(=O)c2cc(Cl)c(Cl)cc21", "target": "PARP3", "test": "enzyme activity, inhibitor", "setting": "10 µM", "inhibition": "85%"}
{"SMILES": "CN(C)C1CCN(CC#Cc2nn(C3CCCC3)c3nc(NCc4ccccc4)ncc23)C1 (centres unmarked)", "target": "Macrophage colony-stimulating factor 1 receptor (CSF1R, Homo sapiens, UniProt P07333)", "test": "enzyme activity, inhibitor, FRET", "setting": "1 µM", "inhibition": "82%"}
{"SMILES": "Cn1cnc(Br)c1C1=CN(c2ncnc3[nH]cnc23)CCS1", "target": "Myosin-IIIa (MYO3A, Homo sapiens, UniProt Q8NEV4)", "test": "enzyme activity, inhibitor, radiometric", "setting": "2 µM", "inhibition": "29.9%"}
{"SMILES": "CCN(CC)CCNC(=O)c1c(C)[nH]c(/C=C2\\C(=O)Nc3ccc(F)cc32)c1C", "target": "Mapk1", "test": "enzyme activity, inhibitor", "setting": "10 µM", "inhibition": "-14%"}
{"SMILES": "CCCNc1nc2ccccc2n1Cc1ccc(Cl)cc1", "target": "ADRA1B", "test": "ligand displacement", "setting": "10 µM", "inhibition": "16.1%"}
{"SMILES": "O=C(O)Cc1ccccc1Nc1c(F)cccc1Cl", "target": "Prostaglandin G/H synthase 2 (Ptgs2, Mus musculus, UniProt Q05769)", "test": "enzyme activity, inhibitor", "setting": "10 µM, with preincubation", "inhibition": "25%"}
{"SMILES": "Nc1ccc2c(c1)CCCn1nnnc1-2", "target": "PARP3", "test": "enzyme activity, inhibitor", "setting": "10 µM", "inhibition": "0%"}
{"SMILES": "O=C1N=C(N2CCCCN2)S/C1=C\\c1ccc(F)cc1O", "target": "Corticotropin-releasing factor receptor 1 (CRHR1, Homo sapiens, UniProt P34998)", "test": "ligand displacement, radioligand", "setting": "10 µM", "inhibition": "< 10%"}
{"SMILES": "O=C(O)c1ncccc1O", "target": "Interstitial collagenase (MMP1, Homo sapiens, UniProt P03956)", "test": "enzyme activity, inhibitor, fluorescence", "setting": "1 mM", "inhibition": "~50%"}
{"SMILES": "O=C1CCCc2ccc(F)cc2N1", "target": "PARP3", "test": "enzyme activity, inhibitor", "setting": "10 µM", "inhibition": "0%"}
{"SMILES": "O=C(c1ccc(Cl)cc1)N(Cc1ccccc1)C1CCCCC1", "target": "ADRA1B", "test": "cell-free assay", "setting": "10 µM", "inhibition": "11.3%"}
{"SMILES": "CCN1CCN(Cc2ccc(NC(=O)c3ccc(C)c(Oc4ccnc5[nH]ccc45)c3)cc2C(F)(F)F)CC1", "target": "Microtubule-associated serine/threonine-protein kinase 4 (MAST4, Homo sapiens, UniProt O15021)", "test": "target engagement in cells, inhibitor, chemoproteomics", "test system": "Huh-7", "setting": "1 µM", "inhibition": "-11.5%"}
{"SMILES": "Cc1ccc(Nc2nccc(N(C)c3ccc4c(C)n(C)nc4c3)n2)cc1S(N)(=O)=O", "target": "Mapk1", "test": "enzyme activity, inhibitor", "setting": "10 µM", "inhibition": "3%"}
{"SMILES": "Oc1cccc(Nc2nc(-c3ccc(F)cc3F)cs2)c1", "target": "ADRA1B", "test": "cell-free assay", "setting": "10 µM", "inhibition": "16.4%"}
{"SMILES": "Ic1cccc2cnccc12", "target": "PARP3", "test": "enzyme activity, inhibitor", "setting": "10 µM", "inhibition": "7%"}
{"SMILES": "CC/C(=N\\NC(=O)C(C)Nc1ccccc1)c1ccc(O)c(C)c1O (centres unmarked)", "target": "cAMP-dependent protein kinase catalytic subunit gamma (PRKACG, Homo sapiens, UniProt P22612)", "test": "enzyme activity, inhibitor", "setting": "0.1 µM", "inhibition": "34.9%"}
{"SMILES": "O=C1CCCc2c(O)cccc2N1", "target": "PARP3", "test": "enzyme activity, inhibitor", "setting": "10 µM", "inhibition": "0%"}
